# Measurements from ChEMBL document CHEMBL1142371, “Synthesis and biological evaluation of imidazol-2-one derivatives as potential antitumor agents” (Bioorg Med Chem, 2008).
# Assays:
# HL-60 = test: Cytotoxicity against human HL60 cells after 48 hrs by MTT assay; format: functional, cell-based; conditions: HL-60, 48 h
# Method in brief: (§1)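 MTT read-out after 48 h drug exposure; MTT then added for a further 4 h at 37 °C, formazan dissolved in DMSO, absorbance at 570 nm. Triplicate wells in three independent experiments; IC50 = concentration giving 50% inhibition of cell viability, values are means of three experiments.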
# [1] = Cytotoxicity against multidrug-resistant human K562R cells after 48 hrs by MTT assay; format: functional, cell-based; conditions: K-562R; method in brief: as §1
# PC-3 = test: Cytotoxicity against human PC3 cells after 48 hrs by MTT assay; format: functional, cell-based; conditions: PC-3, 48 h; method in brief: as §1
# [2] = Cytotoxicity against human ECA109 cells after 48 hrs by MTT assay; format: functional, cell-based; conditions: ECa-109, 48 h; method in brief: as §1
# A549 = test: Cytotoxicity against human A549 cells after 48 hrs by MTT assay; format: functional, cell-based; conditions: A549, 48 h; method in brief: as §1
# K562 [3] = test: Cytotoxicity against human K562 cells after 48 hrs by MTT assay; format: functional, cell-based; conditions: K562, 48 h; method in brief: as §1
# MCF7 = test: Cytotoxicity against human MCF7 cells after 48 hrs by MTT assay; format: functional, cell-based; conditions: MCF7, 48 h; method in brief: as §1
# Bel-7402 = test: Cytotoxicity against human BEL-7402 cells after 48 hrs by MTT assay; format: functional, cell-based; conditions: Bel-7402, 48 h; method in brief: as §1
# CCRF S-180 [4] = test: Antitumor activity in mouse xenografted with S180 cells assessed as inhibition of tumor growth at 15 mg/kg/day, im after 10 days; format: functional; conditions: CCRF S-180, im, 240 h, route intramuscular
# Method in brief: (§2)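 S-180 or H-22 cells expanded in mice for 10 days, then 2.5 × 10⁶ viable tumor cells per mouse injected subcutaneously into the armpit of female mice (9 per treated group, 18 negative controls). Compound given im once daily for 10 consecutive days; saline negative control, cyclophosphamide 30.0 mg/kg ip positive control. Tumors excised and weighed on day 10; inhibition rate = (C − T)/C × 100 from mean tumor weights.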
# Mus musculus [5] = test: Effect on body weight in mouse bearing H22 cells at 5 mg/kg/day, im after 10 days; format: functional; conditions: route intramuscular
# Method in brief: (§3)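 Female tumor-bearing mice (S-180 or H-22, 2.5 × 10⁶ cells subcutaneously in armpit) dosed im once daily for 10 consecutive days; saline negative control. Initial and end body weights recorded per group.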
# Mus musculus [6] = test: Effect on body weight in mouse bearing H22 cells at 20 mg/kg/day, im after 10 days; format: functional; conditions: route intramuscular; method in brief: as §3
# K562 [7] = test: Cell cycle arrest in human K562 cells assessed as accumulation at G2/M phase at 0.01 uM after 48 hrs by flow cytometry; format: functional
# Method in brief: (§4)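 K562 cells in exponential growth exposed 48 h to 0–1 µM compound. Cells washed twice in PBS, fixed in 70% ethanol at −20 °C, RNase-treated 1 h at 37 °C, stained with propidium iodide 30 min at 4 °C. DNA content by flow cytometry gives cell-cycle phase distribution and apoptotic fraction.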
# K562 [8] = test: Cell cycle arrest in human K562 cells assessed as accumulation at S phase at 0.01 uM after 48 hrs by flow cytometry; format: functional; method in brief: as §4
# K562 [9] = test: Induction of apoptosis in human K562 cells at 0.1 uM after 48 hrs by flow cytometry; format: functional; method in brief: as §4
# K562 [10] = test: Induction of apoptosis in human K562 cells at 1 uM after 48 hrs by flow cytometry; format: functional; method in brief: as §4
# Mus musculus [11] = test: Effect on body weight in mouse bearing S180 cells at 15 mg/kg/day, im after 10 days; format: functional, CCRF S-180; conditions: route intramuscular; method in brief: as §3
# Mus musculus [12] = test: Antitumor activity in mouse xenografted with H22 cells assessed as inhibition of tumor growth at 5 mg/kg/day, im after 10 days; format: functional; conditions: 240 h, route intramuscular; method in brief: as §2
# Mus musculus [13] = test: Antitumor activity in mouse xenografted with H22 cells assessed as inhibition of tumor growth at 20 mg/kg/day, im after 10 days; format: functional; conditions: 240 h, route intramuscular; method in brief: as §2
# CCRF S-180 [14] = test: animal or person; conditions: Mus musculus, CCRF S-180, ip, 240 h, read-out: Inhibition
# H22 = test: animal or person; conditions: Mus musculus, H22, ip, 240 h, read-out: Inhibition
SMILES,IC50 (HL-60) [µM],IC50 [1] [µM],IC50 (PC-3) [µM],IC50 [2] [µM],IC50 (A549) [µM],IC50 (K562 [3]) [µM],IC50 (MCF7) [µM],IC50 (Bel-7402) [µM],inhibition in vivo at 15 mg/kg/day (CCRF S-180 [4]) [%],Activity (Mus musculus [5]) [g],Activity (Mus musculus [6]) [g],Activity (K562 [7]) [%],Activity (K562 [8]) [%],Activity (K562 [9]) [%],Activity (K562 [10]) [%],Activity (Mus musculus [11]) [g],inhibition in vivo at 5 mg/kg/day (Mus musculus [12]) [%],inhibition in vivo at 20 mg/kg/day (Mus musculus [13]) [%],inhibition in vivo at 30 mg/kg/day (CCRF S-180 [14]) [%],inhibition in vivo at 30 mg/kg/day (H22) [%]
COc1ccc(-c2c[nH]c(=O)n2-c2cc(OC)c(OC)c(OC)c2)cc1,19.8,> 50,> 50,> 50,> 50,–,–,–,–,–,–,–,–,–,–,–,–,–,–,–
COc1ccc(-c2cn(C(C)=O)c(=O)n2-c2cc(OC)c(OC)c(OC)c2)cc1OC,12.2,> 50,> 50,> 50,> 50,43.4,> 50,> 50,–,–,–,–,–,–,–,–,–,–,–,–
COc1ccc(-c2cn(C(=O)Nc3cc(OC)c(OC)c(OC)c3)c(=O)n2-c2cc(OC)c(OC)c(OC)c2)cc1OC,6.5,> 50,> 50,> 50,> 50,> 50,> 50,> 50,–,–,–,–,–,–,–,–,–,–,–,–
COc1ccc(-c2cn(C(=O)Nc3cc(OC)c(OC)c(OC)c3)c(=O)n2-c2cc(OC)c(OC)c(OC)c2)cc1[N+](=O)[O-],19.7,> 50,> 50,> 50,> 50,7.2,–,–,–,–,–,–,–,–,–,–,–,–,–,–
COc1ccc(-c2cn(C(C)=O)c(=O)n2-c2cc(OC)c(OC)c(OC)c2)cc1[N+](=O)[O-],5.6,> 50,30.3,30.8,40.9,> 50,> 50,35.7,–,–,–,–,–,–,–,–,–,–,–,–
COc1ccc(-c2cn(C(=O)Nc3cc(OC)c(OC)c(OC)c3)c(=O)n2-c2cc(OC)c(OC)c(OC)c2)cc1O,15.4,> 50,> 50,> 50,> 50,> 50,–,–,–,–,–,–,–,–,–,–,–,–,–,–
COc1cc(-n2c(-c3ccccc3)cn(C(C)=O)c2=O)cc(OC)c1OC,5.6,9.6,> 50,> 50,> 50,> 50,> 50,> 50,–,–,–,–,–,–,–,–,–,–,–,–
COc1ccc(-c2cn(C(=O)Nc3cc(OC)c(OC)c(OC)c3)c(=O)n2-c2cc(OC)c(OC)c(OC)c2)cc1,5.4,3.5,49.7,> 50,> 50,3.8,> 50,> 50,–,–,–,–,–,–,–,–,–,–,–,–
COc1ccc(-c2c[nH]c(=O)n2-c2cc(OC)c(OC)c(OC)c2)cc1N,10.3,> 50,49.8,> 50,> 50,49.2,> 50,> 50,–,–,–,–,–,–,–,–,–,–,–,–
COc1cc(-n2c(-c3ccc([N+](=O)[O-])cc3)cn(C(C)=O)c2=O)cc(OC)c1OC,7.2,49.6,32.9,> 50,49.6,26.6,> 50,> 50,–,–,–,–,–,–,–,–,–,–,–,–
COc1cc(-n2c(-c3ccc(F)cc3F)cn(C(C)=O)c2=O)cc(OC)c1OC,7.6,> 50,34.3,> 50,24.1,> 50,49.3,36.2,–,–,–,–,–,–,–,–,–,–,–,–
COc1ccc(-c2cn(C(=O)Nc3cc(OC)c(OC)c(OC)c3)c(=O)n2-c2cc(OC)c(OC)c(OC)c2)cc1N,3.1,9.4,10,> 50,11.1,5.8,> 50,10.1,–,–,–,–,–,–,–,–,–,–,–,–
COc1cc(-n2c(-c3ccc(Cl)cc3)cn(C(C)=O)c2=O)cc(OC)c1OC,4.9,–,–,> 50,> 50,> 50,–,–,–,–,–,–,–,–,–,–,–,–,–,–
COc1ccc(-c2c[nH]c(=O)n2-c2cc(OC)c(OC)c(OC)c2)cc1OC,38.8,> 50,> 50,> 50,> 50,–,–,–,–,–,–,–,–,–,–,–,–,–,–,–
COc1cc(-n2c(-c3ccc(O)cc3)c[nH]c2=O)cc(OC)c1OC,20,> 50,30.2,> 50,> 50,> 50,> 50,> 50,–,–,–,–,–,–,–,–,–,–,–,–
COc1ccc(-c2c[nH]c(=O)n2-c2cc(OC)c(OC)c(OC)c2)cc1[N+](=O)[O-],14.3,> 50,> 50,> 50,> 50,–,–,–,–,–,–,–,–,–,–,–,–,–,–,–
COc1cc(-n2c(-c3ccc(Br)cc3)cn(C(C)=O)c2=O)cc(OC)c1OC,0.2,0.9,3.1,3.8,1.3,1,10.6,1.2,55.3,26.8,27.6,31,54,45.6,78.6,35.1,29.4,55.5,–,–
COc1ccc(-c2cn(C(C)=O)c(=O)n2-c2cc(OC)c(OC)c(OC)c2)cc1,5.5,9.5,19.7,> 50,17.8,0.2,> 50,9.5,–,–,–,–,–,–,–,–,–,–,–,–
COc1cc(NC(=O)n2cc(-c3ccc(O)cc3)n(-c3cc(OC)c(OC)c(OC)c3)c2=O)cc(OC)c1OC,6.3,> 50,3,> 50,2.5,10.4,> 50,> 50,–,–,–,–,–,–,–,–,–,–,–,–
COc1ccc(-c2cn(C(C)=O)c(=O)n2-c2cc(OC)c(OC)c(OC)c2)cc1N,0.4,49.3,21.4,> 50,1.1,0.5,43.4,0.6,–,–,–,–,–,–,–,–,–,–,–,–
O=P1(N(CCCl)CCCl)NCCCO1 (centres undefined) [CYCLOPHOSPHAMIDE ANHYDROUS],–,–,–,–,–,–,–,–,–,–,–,–,–,–,–,–,–,–,63.5,36.2
CC(=O)O[C@@]12CO[C@@H]1C[C@H](O)[C@@]1(C)C(=O)[C@H](O)C3=C(C)[C@@H](OC(=O)[C@H](O)[C@@H](NC(=O)OC(C)(C)C)c4ccccc4)C[C@@](O)([C@@H](OC(=O)c4ccccc4)[C@H]21)C3(C)C [DOCETAXEL],–,–,54.8,–,1.7,8.5,4,–,–,–,–,–,–,–,–,–,–,–,–,–
